Entries after “also recorded” stand apart in the source; their conditions may differ. Read-outs that look alike come from different tables or passages of the source.
Legend:
[1] = cited from earlier work
HER2 = conditions: read-out: half maximal inhibitory concentration for inhibiting the phosphorylation of HER2; ref [17], [23]–[26]; cited from earlier work
HER4 = conditions: read-out: half maximal inhibitory concentration for inhibiting the phosphorylation of HER4; ref [17], [23]–[26]; cited from earlier work
HER1 = conditions: read-out: half maximal inhibitory concentration for inhibiting the phosphorylation of HER1; ref [17], [23]–[26]; cited from earlier work
[2] = Paclitaxel pharmacokinetics in patients, cycle 1 day 1 and day 8; type: in vivo, human; conditions: for AUC(0-t): human, plasma, mean AUC0–24h of paclitaxel, cycle 1 day 1
[3] = Treatment-related adverse events; type: in vivo, human
[4] = Varlitinib plasma pharmacokinetics in patients, cycle 1; type: in vivo; conditions: human, oral, mean AUC0–24h, cohorts pooled
How it was run: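 Blood samples taken in cycle 1 from patients on intermittent (4 days on/3 off) oral twice-daily varlitinib with weekly chemotherapy ± trastuzumab. Sampling was on cycle 1 day 5 at 0, 0.5, 1, 2, 5, 7 and 24 h after the varlitinib dose.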

[5] = cited from earlier work; remark: listed apart in the source
[6] = Phase Ib dose-limiting toxicities and MTD determination; type: in vivo, human
[7] = test system: advanced or metastatic solid tumors; assay: Tumor response; type: in vivo, human
[8] = cohort A2: varlitinib 400 mg BD continuous + carboplatin + paclitaxel
[9] = cohort B (varlitinib + paclitaxel), n = 1

In the case of CS(=O)(=O)CCNCc1ccc(-c2ccc3ncnc(Nc4ccc(OCc5cccc(F)c5)c(Cl)c4)c3c2)o1 [lapatinib], the “grade 3 and 4 diarrhea rate” value ([1]; combination of lapatinib and capecitabine) is listed as 12%, the “grade 3 and 4 diarrhea rate” value ([1]; combination of lapatinib and letrozole) is listed as 8% and the IC50 (HER2) is listed as […].
In the case of CCOc1cc2ncc(C#N)c(Nc3ccc(OCc4ccccn4)c(Cl)c3)c2cc1NC(=O)/C=C/CN(C)C [neratinib, reference compound], the IC50 (HER4) is given as 19 nM, the IC50 (HER2) is given as 39 nM and the IC50 (HER1) is given as 12 nM.
CC(=O)O[C@H]1C(=O)[C@@]2(C)[C@H]([C@H](OC(=O)c3ccccc3)[C@]3(O)C[C@H](OC(=O)[C@H](O)[C@@H](NC(=O)c4ccccc4)c4ccccc4)C(C)=C1C3(C)C)[C@]1(OC(C)=O)CO[C@@H]1C[C@@H]2O [paclitaxel, reference compound] gave an AUC(0-t) ([2]; varlitinib 300-mg intermittent dosing cohorts (A4, B1, C1)) of 5010 ± 1860 ng·h/mL and an AUC(0-t) ([2]; varlitinib 400-mg intermittent dosing cohorts (A3, B2)) of 6130 ± 2050 ng·h/mL.
In the case of C[C@@H]1COC(Nc2ccc3ncnc(Nc4ccc(OCc5nccs5)c(Cl)c4)c3c2)=N1 [varlitinib], the “all grade pneumonitis rate” value [3] is reported as 5.4%, the “patients with reduction in left ventricular ejection fraction or cardiomyopathy” value ([3]; all cohorts) is reported as “None” and the treatment-related mortality ([3]; all cohorts) is reported as “no treatment-related mortality”. The “any grade AE diarrhea” value ([3]; overall, all cohorts (n = 37)) was 70.2%, the “any grade AE fatigue” value ([3]; overall, all cohorts (n = 37)) was 67.5% and the “any grade AE neutropenia” value ([3]; overall, all cohorts (n = 37)) was 45.9%. The “grade 3 and above AE hyponatremia” value ([3]; overall, all cohorts (n = 37)) was 16.2%, the “grade 3 and above AE hypophosphatemia” value ([3]; overall, all cohorts (n = 37)) was 13.5% and the “grade 3 and above AE neutropenia” value ([3]; overall, all cohorts (n = 37)) was 40.5%. The IC50 (HER4) was 4 nM, the IC50 (HER2) was 2 nM and the AUC(0-t) ([4]; 300-mg intermittent dosing) was 44000 ng·h/mL. For the same compound, the AUC(0-t) ([4]; 400-mg intermittent dosing) was 75600 ng·h/mL, the IC50 (HER1) was 7 nM and the “maximum tolerated dose (MTD)” value ([5]; monotherapy (ARRAY 543-103), continuous dose twice a day) was 500 mg. For the same compound, the median half-life ([5]; reported in other studies) was 5 to 7 h, the “febrile neutropenia, patients” value ([5]; varlitinib in combination with 3-weekly docetaxel, phase I study) was 7% and the “DLT in cycle 1 (type = number of patients)” value [6, 8] was “Febrile neutropenia = 3”. For the same compound, the “Number with DLTs” value [6, 8] was 3/5, the “Number with DLTs” value ([6]; cohort A3: varlitinib 400 mg BD intermittent + carboplatin + paclitaxel) was 2/4 and the “Number with DLTs” value ([6]; cohort A4: varlitinib 300 mg BD intermittent + carboplatin + paclitaxel) was 2/6. For the same compound, the “DLT G3/4 neutropenia, patients” value ([6]; cohort A (varlitinib + carboplatin + paclitaxel), n = 6 of 18) was 33.3%, the “Number with DLTs” value ([6]; cohort B1: varlitinib 300 mg BD intermittent + weekly paclitaxel) was 0/6 and the “DLT in cycle 1 (type = number of patients)” value ([6]; cohort B2: varlitinib 400 mg BD intermittent + paclitaxel) was “Febrile neutropenia = 1; also recorded: G3 transaminitis =1”. For the same compound, the “Number with DLTs” value ([6]; cohort B2: varlitinib 400 mg BD intermittent + weekly paclitaxel) was 2/4, the “DLT in cycle 1 (type = number of patients)” value ([6]; cohort B3: varlitinib 300 mg BD continuous + paclitaxel) was “G3 diarrhea = 1” and the “Number with DLTs” value ([6]; cohort B3: varlitinib 300 mg BD continuous + weekly paclitaxel) was 4/6. For the same compound, the “DLT G3 diarrhea, patients” value [6, 9] was 6.25%, the “DLT G3 transaminitis, patients” value [6, 9] was 6.25% and the “DLT G3/4 neutropenia, patients” value ([6]; cohort B (varlitinib + paclitaxel), n = 3 of 16) was 18.8%. For the same compound, the “recommended phase II dose of varlitinib for the triplet combination” value ([6]; intermittently, with weekly paclitaxel and 3-weekly subcutaneous trastuzumab 600 mg) was 300 mg, the “median duration on study treatment” value ([7]; all patients, range 0.1–17.1 months) was 3.0 months and the “median PFS” value ([7]; all patients, range 0.3–17.1 months) was 3.7 months. For the same compound, the overall response rate ([7]; entire cohort, 11/37) was 29.7%, the partial response rate ([7]; excluding the two subjects with non-metastatic breast cancer, 10/30) was 33.3% and the stable disease ([7]; excluding the two subjects with non-metastatic breast cancer, 13/30) was 43.3%. The “stable disease as best response” value ([7]; patients evaluable for response, 13/31) was 41.9%, the “median duration on study treatment” value ([7]; patients who achieved a partial response, range 2.2–17.1 months) was 5.0 months and the objective responses ([7]; varlitinib 300 mg continuous, 1/5 evaluable) was 20%. For the same compound, the objective responses ([7]; varlitinib 300 mg intermittent, 4/14 evaluable) was 28.6%, the objective responses ([7]; varlitinib 400 mg continuous, 2/5 evaluable) was 40% and the objective responses ([7]; varlitinib 400 mg intermittent, 3/6 evaluable) was 50%. The objective responses ([7]; varlitinib 500 mg continuous, 1/1 evaluable) was 100% and the “effect of varlitinib on the pharmacokinetics (Cmax, AUC) of paclitaxel” value ([2]; paclitaxel 80 mg/m^2 weekly) was “Varlitinib was well tolerated and did not significantly affect the pharmacokinetics of paclitaxel”.
